Experimental findings from ChEMBL document CHEMBL4406821, “Novel dual inhibitors targeting CDK4 and VEGFR2 synergistically suppressed cancer progression and angiogenesis” (Eur J Med Chem, 2019) are described below.

Structures are written as SMILES. Activity calls are given as the source filed them. The rule behind the calls is not given here.

Data set [1] in a line: n-octanol/water partition coefficient, log P of the compound by shake flask method based HPLC analysis. It counts as physicochemical.
A short description of data set [2]: MRT (0 to t) in Sprague-Dawley rat at 10 mg/kg, iv by HPLC-MS analysis. Particulars: in vivo. Type of data set: ADME, organism-based.
Data set [3] in a line: Cmax in Sprague-Dawley rat at 10 mg/kg, iv by HPLC-MS analysis. It counts as ADME, organism-based. Also noted: dose 10 mg/kg, route intravenous. As to conditions: in vivo. In short, it runs like this:
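Rats fitted with jugular vein catheters for serial blood sampling. Compound dissolved in saline with 5% (v/v) DMSO and given as a single 10 mg/kg dose iv or po after an overnight fast, n = 5 per group. Plasma isolated at once and measured by HPLC with tandem MS detection. Parameters derived by noncompartmental fitting.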

Data set [4] deals with Activin receptor type-1B (Homo sapiens) (UniProt P36896). In words: Inhibition of recombinant human ALK4 (150 to end residues) at 1 uM using as casein substrate incubated for 40 mins in presence of [gamma-33P]-ATP by scintillation counting method relative to control. The method in brief: (§1)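 Kinase panel profiling at 1 μM performed by Eurofins KinaseProfiler; percent inhibition reported as mean of two independent experiments.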

The target in data set [5] is Discoidin domain-containing receptor 2 (Homo sapiens) (UniProt Q16832). The experiment in a line: Inhibition of recombinant human DDR2 (467 to end residues) at 1 uM using KKSRGDYMTMQIG as substrate incubated for 40 mins in presence of [gamma-33P]-ATP by scintillation counting method relative to control. The method in brief:
as §1

Data set [6] concerns the target Ephrin type-A receptor 3 (Homo sapiens) (UniProt P29320). In words: Inhibition of recombinant human EPhA3 (578 to end residues) at 1 uM using poly(Glu, Tyr) 4:1 as substrate incubated for 40 mins in presence of [gamma-33P]-ATP by scintillation counting method relative to control.
Data set [7] has as its target Ephrin type-A receptor 7 (Homo sapiens) (UniProt Q15375). In words: Inhibition of recombinant human EPhA7 (613 to 909 residues) at 1 uM using KTFCGTPEYLAPEVRREPRILSEEEQEMFRDFDYIADWC as substrate incubated for 40 mins in presence of [gamma-33P]-ATP by scintillation counting method relative to control.
The target in data set [8] is Receptor tyrosine-protein kinase erbB-4 (Homo sapiens) (UniProt Q15303). In words: Inhibition of recombinant human ERBB4 (706 to 991 residues) at 1 uM using poly (Glu, Tyr) 4:1 as substrate incubated for 40 mins in presence of [gamma-33P]-ATP by scintillation counting method relative to control. The method in brief: (§2)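 Tested at a single 1 uM in an outsourced commercial kinase-profiling panel, read as percent inhibition. Each value is the mean of two independent experiments.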

In data set [9] the test system is Mast/stem cell growth factor receptor Kit (Homo sapiens), P10721 [D816V]. In words: Inhibition of recombinant human cKIT D816V mutant (544 to end residues) at 1 uM using poly(Glu, Tyr) 4:1 as substrate incubated for 40 mins in presence of [gamma-33P]-ATP by scintillation counting method relative to control. The method in brief: as §2
In data set [10] the target is Inhibitor of nuclear factor kappa-B kinase subunit epsilon (Homo sapiens) (UniProt Q14164). In words: Inhibition of recombinant human full length IKKepsilon at 1 uM using casein as substrate incubated for 40 mins in presence of [gamma-33P]-ATP by scintillation counting method relative to control.
Data set [11] deals with LIM domain kinase 2 (Homo sapiens) (UniProt P53671). The experiment in a line: Inhibition of recombinant human LIMK2 at 1 uM incubated for 40 mins in presence of [gamma-33P]-ATP by scintillation counting method relative to control.
Data set [12] has as its target NUAK family SNF1-like kinase 2 (Homo sapiens) (UniProt Q9H093). The experiment in a line: Inhibition of recombinant human full length NUAK2 at 1 uM using KKKVSRSGLYRSPSMPENLNRPR as substrate incubated for 40 mins in presence of [gamma-33P]-ATP by scintillation counting method relative to control.
The target of data set [13] is Serine-protein kinase ATM (Homo sapiens) (UniProt Q13315). The experiment in a line: Inhibition of recombinant human full length ATM at 1 uM using GST-cMyc-p53 as substrate incubated for 40 mins in presence of [gamma-33P]-ATP by scintillation counting method relative to control.
The target of data set [14] is Protein kinase C zeta type (Homo sapiens) (UniProt Q05513). The experiment in a line: Inhibition of recombinant human PKCzeta (2 to end residues) at 1 uM using ERMRPRKRQGSVRRRV as substrate incubated for 40 mins in presence of [gamma-33P]-ATP by scintillation counting method relative to control.
The target of data set [15] is Wee1-like protein kinase 2 (Homo sapiens) (UniProt P0C1S8). The experiment in a line: Inhibition of recombinant human full length WEE1B at 1 uM using LSNLYHQGKFLQTFCGSPLYRRR as substrate incubated for 40 mins in presence of [gamma-33P]-ATP by scintillation counting method relative to control. In short, it runs like this:
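Single-point inhibition at 1 uM measured in a commercial kinase profiling panel (KinaseProfiler); each value is the mean of two independent experiments.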

Data set [16] in a line: Toxicity in BALB/c mouse assessed as effect on blood parameter by measuring MCH at 40 mg/kg, po administered once two days for 4 times by hematology analyzer. As to conditions: in vivo.
The nature of data set [17]: Toxicity in BALB/c mouse assessed as effect on blood parameter by measuring monocytes content at 40 mg/kg, po administered once two days for 4 times by hematology analyzer. As to conditions: in vivo.
The nature of data set [18]: Toxicity in BALB/c mouse assessed as effect on blood parameter by measuring hemoglobin content at 40 mg/kg, po administered once two days for 4 times by hematology analyzer. As to conditions: in vivo.
Data set [19] has as its system SiHa. The experiment in a line: Induction of apoptosis in human SiHa cells assessed as decrease in Bcl2 expression at 40 nM incubated for 48 hrs by Western blot analysis. Type of data set: functional, cell-based. The method in brief:
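Cancer cells were exposed to graded concentrations for 48 h, washed three times in PBS and lysed in RIPA buffer. Immunoblots were probed with anti-Rb, anti-phospho-Rb, anti-Ki67 and anti-Bcl-2, each at 1:1000. β-actin served as loading control.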

A further data set relates to HeLa. The experiment in a line: Induction of apoptosis in human HeLa cells at 40 nM incubated for 48 hrs by annexin V FITC and propidium iodide staining based flow cytometry. It counts as functional, cell-based. The method in brief:
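Cells were treated for 48 h, stained with FITC Annexin V and PI, and analyzed by flow cytometry to count early and late apoptotic cells.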

The subject of data set [20] is SiHa. The experiment in a line: Antiangiogenic activity against human SiHa cells xenografted in NOD/SCID BALB/c mouse assessed as reduction in CD31 expression at 40 mg/kg, po measured after 21 days by hematoxylin and eosin staining based immunohistochemistry. It counts as functional, organism-based. The method in brief: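 Female NOD/SCID Balb/c mice, 6–8 weeks old, received 2×10^6 SiHa cells subcutaneously in the right flank. Once tumors reached 100 mm³, mice were randomized, 5 per group, and gavaged once daily for 21 days. Formalin-fixed, paraffin-embedded tumor sections were stained with Ki67 or CD31 antibody (1:100, 4 °C overnight), then biotin secondary and ABC-peroxidase/DAB, with hematoxylin counterstain.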

Discoidin domain-containing receptor 2 (Homo sapiens), sequence (Q16832 whole entry, the tested form may be a part): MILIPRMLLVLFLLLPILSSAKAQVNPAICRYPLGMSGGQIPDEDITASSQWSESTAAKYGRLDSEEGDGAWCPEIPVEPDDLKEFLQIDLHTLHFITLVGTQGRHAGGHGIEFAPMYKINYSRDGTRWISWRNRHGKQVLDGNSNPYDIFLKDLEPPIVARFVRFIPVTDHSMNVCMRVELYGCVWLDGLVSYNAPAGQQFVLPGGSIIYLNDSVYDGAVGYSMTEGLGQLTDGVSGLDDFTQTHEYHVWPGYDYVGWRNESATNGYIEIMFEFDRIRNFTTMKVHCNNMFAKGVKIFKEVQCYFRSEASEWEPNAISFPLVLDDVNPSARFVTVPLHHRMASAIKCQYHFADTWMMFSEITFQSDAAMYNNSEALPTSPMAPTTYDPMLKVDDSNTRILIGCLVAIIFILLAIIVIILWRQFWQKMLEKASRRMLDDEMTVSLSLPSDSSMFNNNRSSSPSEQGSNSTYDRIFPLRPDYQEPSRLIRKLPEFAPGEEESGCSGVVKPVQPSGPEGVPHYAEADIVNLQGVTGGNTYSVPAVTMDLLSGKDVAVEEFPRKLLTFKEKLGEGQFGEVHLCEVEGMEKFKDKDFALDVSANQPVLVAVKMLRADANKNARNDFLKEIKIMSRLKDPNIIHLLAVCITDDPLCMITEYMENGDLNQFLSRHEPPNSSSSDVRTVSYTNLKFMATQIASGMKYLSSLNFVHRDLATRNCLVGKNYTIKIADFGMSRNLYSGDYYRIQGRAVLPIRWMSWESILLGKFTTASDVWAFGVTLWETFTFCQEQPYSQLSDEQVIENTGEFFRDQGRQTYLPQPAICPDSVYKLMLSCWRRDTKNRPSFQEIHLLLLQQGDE
NUAK family SNF1-like kinase 2 (Homo sapiens), sequence (Q9H093 whole entry): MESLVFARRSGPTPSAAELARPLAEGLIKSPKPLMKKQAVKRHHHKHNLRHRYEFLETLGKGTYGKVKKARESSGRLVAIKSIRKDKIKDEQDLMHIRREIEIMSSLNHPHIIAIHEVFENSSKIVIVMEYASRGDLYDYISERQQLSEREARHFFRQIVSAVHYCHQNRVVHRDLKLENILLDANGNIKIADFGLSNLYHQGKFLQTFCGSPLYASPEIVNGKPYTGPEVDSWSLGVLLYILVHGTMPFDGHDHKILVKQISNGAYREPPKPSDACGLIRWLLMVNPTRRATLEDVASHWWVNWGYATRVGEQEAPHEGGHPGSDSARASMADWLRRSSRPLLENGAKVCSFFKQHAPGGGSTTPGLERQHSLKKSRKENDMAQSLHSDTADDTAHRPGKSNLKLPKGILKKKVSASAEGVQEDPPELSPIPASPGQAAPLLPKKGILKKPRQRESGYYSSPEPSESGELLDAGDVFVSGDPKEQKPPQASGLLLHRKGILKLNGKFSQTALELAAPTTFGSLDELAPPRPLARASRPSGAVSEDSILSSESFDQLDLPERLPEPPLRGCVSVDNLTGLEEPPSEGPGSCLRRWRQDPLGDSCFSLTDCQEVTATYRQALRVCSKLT
LIM domain kinase 2 (Homo sapiens), sequence (P53671 whole entry, looked up, the tested form may be a part): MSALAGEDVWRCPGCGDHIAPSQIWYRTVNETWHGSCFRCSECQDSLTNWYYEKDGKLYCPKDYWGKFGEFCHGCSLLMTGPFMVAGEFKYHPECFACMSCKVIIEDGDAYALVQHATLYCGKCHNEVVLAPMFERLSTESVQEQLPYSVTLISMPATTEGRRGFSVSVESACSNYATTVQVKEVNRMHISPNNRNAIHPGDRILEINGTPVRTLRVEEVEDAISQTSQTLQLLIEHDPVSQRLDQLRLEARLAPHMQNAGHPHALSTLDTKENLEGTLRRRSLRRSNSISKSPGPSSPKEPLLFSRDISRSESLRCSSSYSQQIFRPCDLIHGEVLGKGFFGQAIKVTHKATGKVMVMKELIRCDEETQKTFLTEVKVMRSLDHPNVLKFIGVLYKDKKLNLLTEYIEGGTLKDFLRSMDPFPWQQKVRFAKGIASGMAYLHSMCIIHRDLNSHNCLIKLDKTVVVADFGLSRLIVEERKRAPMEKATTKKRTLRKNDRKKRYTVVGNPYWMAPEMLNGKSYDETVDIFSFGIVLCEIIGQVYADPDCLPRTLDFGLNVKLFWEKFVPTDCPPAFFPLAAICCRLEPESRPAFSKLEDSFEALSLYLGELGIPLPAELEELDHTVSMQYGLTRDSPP
Activin receptor type-1B (Homo sapiens), sequence (P36896 whole entry): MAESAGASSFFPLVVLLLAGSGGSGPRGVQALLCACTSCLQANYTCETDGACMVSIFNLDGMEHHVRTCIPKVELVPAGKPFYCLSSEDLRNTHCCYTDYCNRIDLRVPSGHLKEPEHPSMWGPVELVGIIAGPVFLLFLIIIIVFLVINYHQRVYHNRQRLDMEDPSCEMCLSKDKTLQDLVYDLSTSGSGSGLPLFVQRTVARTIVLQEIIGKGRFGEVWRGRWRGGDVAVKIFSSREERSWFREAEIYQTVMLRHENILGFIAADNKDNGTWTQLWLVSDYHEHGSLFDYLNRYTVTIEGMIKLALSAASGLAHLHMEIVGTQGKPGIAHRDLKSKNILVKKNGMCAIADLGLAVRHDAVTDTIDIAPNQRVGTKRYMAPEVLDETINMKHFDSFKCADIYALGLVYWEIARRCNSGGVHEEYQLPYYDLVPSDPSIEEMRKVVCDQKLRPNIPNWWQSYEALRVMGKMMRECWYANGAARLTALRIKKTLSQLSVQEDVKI
Protein kinase C zeta type (Homo sapiens), sequence (Q05513 whole entry): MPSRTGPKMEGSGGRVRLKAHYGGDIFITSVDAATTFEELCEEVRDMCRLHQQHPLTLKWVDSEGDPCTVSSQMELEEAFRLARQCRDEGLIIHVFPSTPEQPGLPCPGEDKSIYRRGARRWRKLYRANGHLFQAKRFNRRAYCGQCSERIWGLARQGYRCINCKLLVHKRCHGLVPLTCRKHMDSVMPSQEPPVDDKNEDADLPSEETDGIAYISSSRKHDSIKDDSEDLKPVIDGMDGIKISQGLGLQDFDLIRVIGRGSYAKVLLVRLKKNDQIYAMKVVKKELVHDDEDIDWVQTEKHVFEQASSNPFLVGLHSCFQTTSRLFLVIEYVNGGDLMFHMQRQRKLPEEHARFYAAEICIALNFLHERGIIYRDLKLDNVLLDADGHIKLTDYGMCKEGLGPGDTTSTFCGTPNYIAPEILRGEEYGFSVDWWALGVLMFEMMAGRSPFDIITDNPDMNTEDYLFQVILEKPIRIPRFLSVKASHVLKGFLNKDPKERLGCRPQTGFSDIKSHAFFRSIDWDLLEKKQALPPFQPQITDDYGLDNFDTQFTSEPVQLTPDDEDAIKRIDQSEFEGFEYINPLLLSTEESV
Mast/stem cell growth factor receptor Kit (Homo sapiens), P10721 [D816V], sequence (P10721 whole entry D816V): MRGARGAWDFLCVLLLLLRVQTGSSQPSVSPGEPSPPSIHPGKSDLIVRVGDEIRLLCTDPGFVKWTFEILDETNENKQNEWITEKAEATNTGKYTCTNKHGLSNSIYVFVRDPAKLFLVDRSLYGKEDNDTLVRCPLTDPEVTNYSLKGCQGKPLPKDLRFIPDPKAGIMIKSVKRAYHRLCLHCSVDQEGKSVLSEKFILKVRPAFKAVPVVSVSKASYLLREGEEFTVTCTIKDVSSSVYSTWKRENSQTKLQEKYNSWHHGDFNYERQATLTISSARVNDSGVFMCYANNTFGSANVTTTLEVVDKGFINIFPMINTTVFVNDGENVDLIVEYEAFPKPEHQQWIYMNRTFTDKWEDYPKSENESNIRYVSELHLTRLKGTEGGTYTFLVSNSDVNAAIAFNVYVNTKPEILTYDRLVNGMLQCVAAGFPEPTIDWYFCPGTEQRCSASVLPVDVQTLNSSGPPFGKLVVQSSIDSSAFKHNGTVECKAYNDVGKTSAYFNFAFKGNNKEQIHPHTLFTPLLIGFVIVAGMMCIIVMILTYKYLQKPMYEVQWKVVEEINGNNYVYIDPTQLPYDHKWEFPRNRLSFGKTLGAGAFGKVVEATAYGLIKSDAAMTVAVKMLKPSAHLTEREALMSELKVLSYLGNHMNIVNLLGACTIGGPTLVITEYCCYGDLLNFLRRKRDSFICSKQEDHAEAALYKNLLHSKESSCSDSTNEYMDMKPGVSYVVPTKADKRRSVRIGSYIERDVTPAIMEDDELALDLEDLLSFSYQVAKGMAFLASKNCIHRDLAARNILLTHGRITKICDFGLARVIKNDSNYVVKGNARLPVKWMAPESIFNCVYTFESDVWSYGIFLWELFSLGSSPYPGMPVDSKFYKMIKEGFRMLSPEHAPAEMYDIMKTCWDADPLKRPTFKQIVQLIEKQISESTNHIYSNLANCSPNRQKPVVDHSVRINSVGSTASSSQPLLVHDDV
Wee1-like protein kinase 2 (Homo sapiens), sequence (P0C1S8 whole entry, looked up): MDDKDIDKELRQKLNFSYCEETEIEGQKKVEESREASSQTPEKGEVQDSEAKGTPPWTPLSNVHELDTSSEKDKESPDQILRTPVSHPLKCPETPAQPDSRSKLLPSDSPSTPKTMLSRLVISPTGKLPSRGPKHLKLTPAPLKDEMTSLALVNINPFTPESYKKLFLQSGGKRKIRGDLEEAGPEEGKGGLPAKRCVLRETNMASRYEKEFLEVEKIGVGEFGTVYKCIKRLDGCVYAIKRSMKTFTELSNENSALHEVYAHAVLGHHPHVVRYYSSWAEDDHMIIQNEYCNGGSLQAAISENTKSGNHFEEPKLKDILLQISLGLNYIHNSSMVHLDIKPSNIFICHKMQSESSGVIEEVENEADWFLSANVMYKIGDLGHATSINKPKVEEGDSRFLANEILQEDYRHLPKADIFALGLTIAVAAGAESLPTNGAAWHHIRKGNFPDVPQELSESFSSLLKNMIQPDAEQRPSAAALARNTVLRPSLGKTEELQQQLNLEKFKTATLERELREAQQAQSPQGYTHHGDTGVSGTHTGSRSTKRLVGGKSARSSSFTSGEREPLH

In turn, `Cc1ccc(NC(=O)C2(C(=O)Nc3ccc(Nc4ncc(F)c(-c5cc(F)c6nc(C)n(C(C)C)c6c5)n4)cc3)CC2)cc1` had a logP in [1] of 2.53. This compound had an MRT last in [2] of 2 h. In data set [3], this compound showed a Cmax of 7000 ng/mL. For the same compound, the inhibition in data set [4] was found to be 46%; in [5], 55%; in data set [6], 23%; in data set [7], 81%; in [8], 0%; in [9], 0%. Further, the inhibition in data set [10] came to 47%; in data set [11], 42%; in data set [12], 67%; in data set [13] it was 2%; in [14], 4%; in [15], 0%. Besides, the Activity entry in data set [16], in data set [17] and in data set [18] was “Non-Toxic” each time.
For `COc1cc2nccc(Oc3ccc(NC(=O)C4(C(=O)Nc5ccc(F)cc5)CC4)cc3)c2cc1OC` [CABOZANTINIB], the result in the data set with SiHa [19] and in the data set on HeLa was Active. The inhibition entry in the data set on SiHa [20] was “Active”.
